The text below walks through data of ChEMBL document CHEMBL1177857, “Functionalized aurones as inducers of NAD(P)H:quinone oxidoreductase 1 that activate AhR/XRE and Nrf2/ARE signaling pathways: synthesis, evaluation and SAR” (Eur J Med Chem, 2010).

SMILES strings stand for the structures.

One data set addresses T1, CYP1A1 (Mus musculus, UniProt P30561).
T1 sequence (P30561 whole entry): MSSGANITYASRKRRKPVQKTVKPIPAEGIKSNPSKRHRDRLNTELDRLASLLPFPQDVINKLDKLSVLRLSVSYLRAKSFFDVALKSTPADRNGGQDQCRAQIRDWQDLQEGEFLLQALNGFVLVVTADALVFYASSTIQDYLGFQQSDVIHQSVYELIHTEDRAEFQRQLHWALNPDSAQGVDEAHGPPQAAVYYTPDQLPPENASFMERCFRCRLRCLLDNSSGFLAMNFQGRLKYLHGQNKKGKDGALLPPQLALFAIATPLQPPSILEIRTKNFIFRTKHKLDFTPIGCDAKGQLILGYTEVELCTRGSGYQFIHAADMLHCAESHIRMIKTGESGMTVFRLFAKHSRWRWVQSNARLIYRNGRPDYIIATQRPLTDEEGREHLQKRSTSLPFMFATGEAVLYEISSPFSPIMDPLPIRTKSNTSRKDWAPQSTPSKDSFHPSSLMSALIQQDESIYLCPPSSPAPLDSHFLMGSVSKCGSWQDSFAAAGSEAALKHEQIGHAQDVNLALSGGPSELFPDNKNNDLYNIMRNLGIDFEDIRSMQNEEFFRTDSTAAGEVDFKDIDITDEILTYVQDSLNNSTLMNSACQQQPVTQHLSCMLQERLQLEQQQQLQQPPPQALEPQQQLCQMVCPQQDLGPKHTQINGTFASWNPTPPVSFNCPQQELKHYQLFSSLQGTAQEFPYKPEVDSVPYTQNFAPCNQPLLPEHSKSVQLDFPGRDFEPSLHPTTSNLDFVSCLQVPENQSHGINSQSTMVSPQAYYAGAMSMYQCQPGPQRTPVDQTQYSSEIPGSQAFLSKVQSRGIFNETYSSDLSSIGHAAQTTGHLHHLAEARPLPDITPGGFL
The data set is described as follows: Induction of Ah receptor in mouse Hepa-1c1c7 cells assessed as induction of CYP1A1 activity at 25 uM after 48 hrs by EROD assay relative to control. Format: cell-based. The conditions noted are these: probe ethoxyresorufin (EROD), read-out: FC. Put shortly:
(§1)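 Hepa1c1c7 cells at 10⁴/well grown 24 h, then given compound at one fixed concentration for 48 h. After a PBS wash, cells incubated 40 min at 37 °C with 5 µM 7-ethoxyresorufin plus 2 mM salicylamide. Resorufin fluorescence read at ex 530/em 590 nm. Fold induction = (F cells+compound − F blank)/(F control − F blank); mean ± SD, n = 3.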
With `O=C1/C(=C/c2cccc(O)c2)Oc2cc(O)ccc21`, the fold induction at 48 h, 25 µM is 1.08.
For the compound `COc1ccccc1/C=C1\Oc2ccc(O)cc2C1=O`, the fold induction at 48 h, 25 µM was 1.68.
Still for that read-out and setting: then `O=C1/C(=C/c2ccc(Cl)cc2)Oc2cc(O)ccc21` [6-HYDROXY-4'-CHLORO AURONE], with 1.24; and `COc1cc(/C=C2\Oc3cc(O)cc(O)c3C2=O)ccc1O`, with 1.06; and `COc1cc(OC)c2c(c1)O/C(=C\c1cccc(O)c1)C2=O`, with 1.16.
`O=C1/C(=C/c2ccc(O)cc2)Oc2cc(O)cc(O)c21`: the fold induction at 48 h, 25 µM stood at 1.05.
For the compound `COc1cc(OC)c2c(c1)OC(=O)/C2=C\c1ccccc1OC`, the fold induction at 48 h, 25 µM turned out to be 1.03.
On the same count and under the same terms, to `COc1cc(OC)c2c(c1)O/C(=C\c1ccncc1)C2=O` belongs 1.73.

Tested on in another data set: not listed separately
The data set is described as follows: Cytotoxicity against mouse Hepa-1c1c7 cells assessed as cell survival at 25 uM after 48 hrs by MTT assay. To be noted: read-out: Activity. Format: cell-based. The gist of the method:
(§2)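 MTT (0.5 mg/ml) added for 3 h at 37 °C, formazan dissolved in DMSO and read at 590 nm. Survival (%) = (A treated − A blank)/(A untreated − A blank) × 100.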
`O=C1/C(=C/c2cccc(O)c2)Oc2cc(O)ccc21`: the viability at 48 h, 25 µM worked out at 106%.
Turning to `COc1ccccc1/C=C1\Oc2ccc(O)cc2C1=O`, the viability at 48 h, 25 µM is 95%.
On the same count and under the same terms, then `COc1cc(/C=C2\Oc3cc(O)cc(O)c3C2=O)ccc1O`, with 98%; and `COc1cc(OC)c2c(c1)O/C(=C\c1cccc(O)c1)C2=O`, with 100%.
Take `O=C1/C(=C/c2ccc(O)cc2)Oc2cc(O)cc(O)c21`: the viability at 48 h, 25 µM was 98%.
Same read-out and setting: to `COc1cc(OC)c2c(c1)OC(=O)/C2=C\c1ccccc1OC` belongs 107%; to `COc1cc(OC)c2c(c1)O/C(=C\c1ccncc1)C2=O`, 110%.

Tested on in a further data set: not listed separately
Nature of the data set: Cytotoxicity against mouse Hepa-1c1c7 cells assessed as cell survival at 5 uM after 48 hrs by MTT assay. Format: cell-based. To be noted: read-out: Activity. Put shortly:
as §2
(Tetrazolium assays rely on reduction of a dye to a coloured formazan, in cell work by metabolically active cells.)
For the compound `COc1cc(OC)c2c(c1)O/C(=C\c1cccc(F)c1)C2=O`, the viability at 48 h, 5 µM stood at 89%.
Consider `O=C1/C(=C/c2cccc(O)c2)Oc2cc(O)ccc21`, for which the viability at 48 h, 5 µM was determined as 112%.
Regarding `COc1ccccc1/C=C1\Oc2ccc(O)cc2C1=O`, the viability at 48 h, 5 µM amounted to 97%.
As for `O=C1/C(=C/c2ccc(Cl)cc2)Oc2cc(O)ccc21` [6-HYDROXY-4'-CHLORO AURONE], the viability at 48 h, 5 µM stood at 120%.
Turning to `COc1cc(/C=C2\Oc3cc(O)cc(O)c3C2=O)ccc1O`, the viability at 48 h, 5 µM stood at 97%.
For `COc1cc(OC)c2c(c1)O/C(=C\c1cccc(O)c1)C2=O`, the viability at 48 h, 5 µM was found to be 104%.
For the compound `O=C1/C(=C/c2ccc(O)cc2)Oc2cc(O)cc(O)c21`, the viability at 48 h, 5 µM worked out at 105%.
For the compound `COc1cc(OC)c2c(c1)OC(=O)/C2=C\c1ccccc1OC`, the viability at 48 h, 5 µM turned out to be 118%.
Same read-out and setting: then `COc1cc(OC)c2c(c1)O/C(=C\c1ccncc1)C2=O`, with 101%; and `COc1cc(OC)c2c(c1)O/C(=C\c1ccccc1Cl)C2=O`, with 105%; and `COc1cc(OC)c2c(c1)O/C(=C\c1cccc(Cl)c1)C2=O`, with 103%.

Tested on in another data set: not listed separately
The data set is described as follows: Induction of NQO1 activity in mouse Hepa-1c1c7 cells at 25 uM after 48 hrs relative to control.
Conditions: not given
Compound `O=C1/C(=C/c2cccc(O)c2)Oc2cc(O)ccc21` displayed a fold change (FC) of 2.92.
As to `O=C1/C(=C/c2ccc(Cl)cc2)Oc2cc(O)ccc21` [6-HYDROXY-4'-CHLORO AURONE], the fold change (FC) came out at 2.55.
The same measure, in the same setting: to `COc1cc(/C=C2\Oc3cc(O)cc(O)c3C2=O)ccc1O` belongs 2.54.
The same measure, in the same setting: to `COc1cc(OC)c2c(c1)O/C(=C\c1cccc(O)c1)C2=O` belongs 2.07; to `O=C1/C(=C/c2ccc(O)cc2)Oc2cc(O)cc(O)c21`, 1.95.
Regarding `COc1cc(OC)c2c(c1)OC(=O)/C2=C\c1ccccc1OC`, the fold change (FC) was 3.57.
For `COc1cc(OC)c2c(c1)O/C(=C\c1ccncc1)C2=O`, the fold change (FC) worked out at 4.5.

Tested on in the next data set: not listed separately
The data set is described as follows: Induction of NQO1 activity in mouse Hepa-1c1c7 cells at 5 uM after 48 hrs relative to control.
Conditions: not given
`COc1cc(OC)c2c(c1)O/C(=C\c1cccc(F)c1)C2=O` displayed a fold change (FC) of 4.47.
Consider `O=C1/C(=C/c2cccc(O)c2)Oc2cc(O)ccc21`, for which the fold change (FC) stood at 1.64.
In turn, `COc1ccccc1/C=C1\Oc2ccc(O)cc2C1=O` had a fold change (FC) of 3.1.
Regarding `O=C1/C(=C/c2ccc(Cl)cc2)Oc2cc(O)ccc21` [6-HYDROXY-4'-CHLORO AURONE], the fold change (FC) turned out to be 1.51.
`COc1cc(/C=C2\Oc3cc(O)cc(O)c3C2=O)ccc1O` yielded a fold change (FC) of 1.53.
Regarding `COc1cc(OC)c2c(c1)O/C(=C\c1cccc(O)c1)C2=O`, the fold change (FC) came out at 1.2.
On the same count and under the same terms, then `O=C1/C(=C/c2ccc(O)cc2)Oc2cc(O)cc(O)c21`, with 1.23; and `COc1cc(OC)c2c(c1)OC(=O)/C2=C\c1ccccc1OC`, with 1.79; and `COc1cc(OC)c2c(c1)O/C(=C\c1ccncc1)C2=O`, with 1.82.
For the compound `COc1cc(OC)c2c(c1)O/C(=C\c1ccccc1Cl)C2=O`, the fold change (FC) was 5.6.
Consider `COc1cc(OC)c2c(c1)O/C(=C\c1cccc(Cl)c1)C2=O`, for which the fold change (FC) was determined as 3.98.

The next data set addresses T1, CYP1A1. Nature of the data set: Induction of Ah receptor in mouse Hepa-1c1c7 cells assessed as induction of CYP1A1 activity at 5 uM after 48 hrs by EROD assay relative to control. The conditions noted are these: probe ethoxyresorufin (EROD), read-out: FC. Format: cell-based. Put shortly: as §1
Consider `COc1cc(OC)c2c(c1)O/C(=C\c1cccc(F)c1)C2=O`, for which the fold induction at 48 h, 5 µM is 1.48.
`COc1cc(OC)c2c(c1)O/C(=C\c1ccccc1Cl)C2=O`: the fold induction at 48 h, 5 µM came to 1.55.
Consider `COc1cc(OC)c2c(c1)O/C(=C\c1cccc(Cl)c1)C2=O`, for which the fold induction at 48 h, 5 µM was found to be 1.18.
